Experimental data as given in ChEMBL document CHEMBL5500386, “Design, synthesis and bioactivity evaluation of 4-hydroxycoumarin derivatives as potential anti-inflammatory agents against acute lung injury and colitis” (Eur J Med Chem, 2024).
Active and inactive are the calls of the source. The rule behind the calls is not given here.

Key:
J774.A1 [1] = test: Antiinflammatory activity in LPS-induced mouse J774.a1 cells assessed as inhibition of IL-6 production at 10 uM pretreated for 2 hrs followed by LPS stimulation and measured after 30 mins by ELISA relative to control; format: functional; details: time 2.5 hrs
Outline: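 J774A.1 cells (DMEM, 10 % FBS, 37 °C) treated with 10 μM compound or 4-HC for 2 h, then LPS. After 30 min, IL-6 in medium measured by ELISA. Result is % inhibition, mean ± SEM of three independent experiments.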

Mus musculus [2] = test: (§1) Protection against LPS-induced C57BL/6 mouse model of acute lung injury assessed as reduction in IL-6 level in serum at 20 mg/kg, po administered 3 times for every 12 hrs followed by LPS stimulation at 5 mg/kg and measured after 6 hrs by ELISA; format: functional, organism-based; details: time 30.0 hrs
Outline: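 C57BL/6 mice, 6 per group. Gavaged at 20 mg/kg three times at 12 h intervals; controls received saline, and dexamethasone 20 mg/kg served as reference. After the last dose, LPS 5 mg/kg given intratracheally. At 6 h, blood collected for serum IL-6 by ELISA. Left lung lavaged with 3 × 200 μL saline, and BALF assayed for IL-6, total protein and neutrophil count. Mean ± SEM, n = 6.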

Mus musculus [3] = test: Antiinflammatory activity in DSS-induced male C57BL/6 mouse model of inflammatory bowel disease assessed as increase in colon length at 20 mg/kg, IG administered with compound and DSS for 7 days followed by DSS replacement with distilled water for 3 days; format: functional, organism-based; details: time 10.0 day
J774.A1 [4] = test: Inhibition of LPS-induced MAPK activation in mouse J774.A1 cells assessed as reduction in p38 phosphorylation at 5 to 20 uM pretreated for 2 hrs followed by LPS stimulation and measured after 30 mins by Western blot analysis; format: cell-based; details: dose 5-20 µM, time 2.5 hrs
Outline: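 J774A.1 macrophages pretreated with 20, 10 or 5 μM for 2 h, then LPS 0.5 μg/mL for 30 min. RIPA lysates quantified by Bradford. 40 μg run on 12.5 % SDS-PAGE and transferred to PVDF. Blocked 1.5 h in BSA, primary antibody overnight at 4 °C, secondary 2 h at room temperature, detected by ECL.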

[5] = system: TGF-beta-activated kinase 1 (MAP3K7); test: Inhibition of TAK1 (unknown origin) at 10 uM relative to control; details: Homo sapiens
[6] = Acute toxicity in male ICR mouse assessed as histopathological changes in liver at 500 to 1000 mg/kg, po administered daily for 10 days by H and E staining based analysis; format: organism-based; details: in vivo, 240 h, dose 500-1000 mg/kg, time 10 day
Outline: (§2)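 Male ICR mice (8 weeks, 30 g ± 2 g), acclimatised 1 week, randomised into 1000 mg/kg, 500 mg/kg and untreated control groups (n = 24 total). Dosed by daily gavage, compound dissolved in 0.5 % DMSO then added to normal saline. Body weight and behaviour recorded daily. Euthanised after 10 days; heart, liver, spleen, lung and kidney examined by H&E staining.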

J774.A1 [7] = test: Cytotoxicity against mouse J774.A1 cells assessed as reduction in cell viability at 10 uM measured after 24 hrs by MTT assay; format: toxicity, cell-based; details: j774.a1, 24 h
Outline: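 J774A.1 cells seeded and incubated 24 h, then exposed to 10 μM compound for 24 h. MTT (5.0 mg/mL) added as 10 % for 4 h, formazan dissolved in DMSO with 30 min shaking, absorbance read at 490 nm. Expressed as % of control.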

[8] = Acute toxicity in male ICR mouse assessed as fatality at 500 to 1000 mg/kg, po administered daily for 10 days and measured daily; format: organism-based; details: in vivo, 240 h, dose 500-1000 mg/kg, time 10 day; outline: as §2
[9] = Acute toxicity in male ICR mouse assessed as histopathological changes in kidney at 500 to 1000 mg/kg, po administered daily for 10 days by H and E staining based analysis; format: organism-based; details: in vivo, 240 h, dose 500-1000 mg/kg, time 10 day; outline: as §2
[10] = Half life in male Sprague-Dawley rat at 1 mg/kg, iv measured upto 24 hrs by triple quadrupole mass spectrometric analysis; format: ADME, organism-based; details: in vivo
Outline: (§3)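 Male SD rats (8 weeks, 200 g ± 20 g), n = 3 per route. Oral: 10 mg/kg by gavage in 0.05 % DMSO/normal saline, tail-vein blood at 13 times from 10 min to 24 h. IV: 1 mg/kg tail vein in 5 % DMSO/30 % PEG400/65 % saline, 14 samples from 5 min to 24 h. Heparinised plasma precipitated with acetonitrile containing internal standard. Non-compartmental analysis on mean concentrations.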

[11] = target: Interleukin-1 receptor-associated kinase 1 (Homo sapiens) (UniProt P51617); test: Inhibition of IRAK1 (unknown origin) at 10 uM relative to control
THP-1 = test: Antiinflammatory activity in LPS-induced human THP-1 cells assessed as inhibition of IL-6 production pretreated for 30 mins followed by LPS stimulation and measured after 24 hrs by ELISA; format: functional, cell-based
Outline: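 Cells pretreated 30 min with a gradient of concentrations (2.5–10 μM range) or DMSO, then given LPS 0.5 μg/mL for 24 h. IL-6 in medium measured by ELISA and normalised to living cell number by MTT. Expressed as % of the LPS group, mean ± SEM of triplicates. IC50 taken from the concentration-response.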

[12] = Acute toxicity in male ICR mouse assessed as adverse effects at 500 to 1000 mg/kg, po administered daily for 10 days and measured daily; format: organism-based; details: in vivo, 240 h, dose 500-1000 mg/kg, time 10 day; outline: as §2
Mus musculus [13] = test: as §1, with “destruction of the alveolar cell structure” for “IL-6 level in serum”, “immunohistochemical staining based analysis” for “ELISA”; format: functional, organism-based; details: time 30.0 hrs
Outline: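 LPS-induced ALI in C57BL/6 mice: 20 mg/kg orally three times at 12 h intervals, then intratracheal LPS 5 mg/kg, lungs taken at 6 h. F4/80 IHC: xylene deparaffinisation, citrate pH 6 retrieval for 25 min, primary antibody at 4 °C for 12 h, secondary 1:2000, DAB and hematoxylin. Viewed at ×20.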

Mus musculus [14] = test: Antiinflammatory activity in DSS-induced male C57BL/6 mouse model of inflammatory bowel disease assessed as reduction in red and white pulp merging in spleen at 20 mg/kg, IG administered with compound and DSS for 7 days followed by DSS replacement with distilled water for 3 days by H and E staining based analysis; format: functional, organism-based; details: time 10.0 day
[15] = Cmax in male Sprague-Dawley rat at 10 mg/kg, po measured upto 24 hrs by triple quadrupole mass spectrometric analysis; format: ADME, organism-based; details: in vivo
[16] = Acute toxicity in male ICR mouse assessed as histopathological changes in lung at 500 to 1000 mg/kg, po administered daily for 10 days by H and E staining based analysis; format: organism-based; details: in vivo, 240 h, dose 500-1000 mg/kg, time 10 day; outline: as §2
[17] = AUC (0 to infinity) in male Sprague-Dawley rat at 10 mg/kg, po measured upto 24 hrs by triple quadrupole mass spectrometric analysis; format: ADME, organism-based; details: in vivo; outline: as §3
Mus musculus [18] = test: Protection against LPS-induced C57BL/6 mouse model of acute lung injury assessed as reduction in thickening of the alveolar septum in lungs at 20 mg/kg, po administered 3 times for every 12 hrs followed by LPS stimulation at 5 mg/kg and measured after 6 hrs by H and E staining based analysis; format: functional, organism-based; details: time 30.0 hrs
Outline: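 LPS-induced ALI in C57BL/6 mice: 20 mg/kg orally three times at 12 h intervals, then intratracheal LPS 5 mg/kg, killed at 6 h. Lungs paraffin-embedded, cut into 5 μm sections and H&E stained. Viewed at ×20.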

Interleukin-1 receptor-associated kinase 1 (Homo sapiens), sequence (P51617 whole entry, looked up): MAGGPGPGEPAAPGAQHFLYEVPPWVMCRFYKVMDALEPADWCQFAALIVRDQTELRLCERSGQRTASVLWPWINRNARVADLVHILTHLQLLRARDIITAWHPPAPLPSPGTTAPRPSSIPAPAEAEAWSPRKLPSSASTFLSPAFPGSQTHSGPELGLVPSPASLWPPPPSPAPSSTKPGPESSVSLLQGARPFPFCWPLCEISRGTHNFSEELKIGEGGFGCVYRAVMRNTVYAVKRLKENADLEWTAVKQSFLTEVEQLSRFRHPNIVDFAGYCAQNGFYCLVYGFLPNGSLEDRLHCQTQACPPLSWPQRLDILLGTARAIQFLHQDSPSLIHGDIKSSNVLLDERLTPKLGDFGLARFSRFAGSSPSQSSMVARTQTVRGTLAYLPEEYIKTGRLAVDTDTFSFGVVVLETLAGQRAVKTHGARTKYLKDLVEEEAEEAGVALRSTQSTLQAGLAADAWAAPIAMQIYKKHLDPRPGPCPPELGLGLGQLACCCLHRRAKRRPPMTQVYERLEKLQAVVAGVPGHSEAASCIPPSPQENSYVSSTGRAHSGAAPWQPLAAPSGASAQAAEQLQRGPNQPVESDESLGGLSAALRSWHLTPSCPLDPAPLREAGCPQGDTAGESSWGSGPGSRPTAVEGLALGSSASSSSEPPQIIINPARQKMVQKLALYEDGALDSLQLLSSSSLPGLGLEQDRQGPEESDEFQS

**Q.** What does the source list for CC(=O)N1CCN(CCOc2cc(=O)oc3ccccc23)CC1?
**A.** inhibition at 10 µM (J774.A1 [1]): 51.6%; Activity (Mus musculus [2]): Active; Activity (Mus musculus [3]): Active; inhibition (J774.A1 [4]): Active; inhibition [5]: 1.05%; Activity [6]: Non-Toxic; Activity (J774.A1 [7]): Non-Toxic; Activity [8]: Non-Toxic; Activity [9]: Non-Toxic; half-life [10]: 18.6 min; inhibition [11]: 48.1%; IC50 (THP-1): 6.51 µM; Activity (THP-1; time 24.5 hrs): Dose-Dependent Effect; Activity [12]: Non-Toxic; Activity (Mus musculus [13]): Active; Activity (Mus musculus [14]): Active; Cmax [15]: 1010 ng/mL; Activity [16]: Non-Toxic; AUC(0-inf) [17]: 3260 ng·h/mL; Activity (Mus musculus [18]): Active
